Assay outcomes: PubChem BioAssay, The Scripps Research Institute Molecular Screening Center
Most compounds without a hit are left out; they make up all but 1.8% or so of the library.
TCR CD3 inh: human TCR-CD3 binding inhibition | inhibition, % at 9.4 µM | 360,000 compounds, 0.37% hits | TAMRA-labeled TCR probe fluorescence, biochemical; in the data active means inhibition above about 19%;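 further: recombinant mutant TCR 2C K166C tagged with TAMRA read by polarization; 0% = receptor in buffer alone and 100% = receptor with positive control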
HTRA1 inh: blocks human HTRA1 serine peptidase. Q92743. recombinant HTRA1, FP-rhodamine activity-based probe, fluorescence polarization. inhibition, % at 5.96 µM. 340,000 compounds, 0.5% hits. AID 504803; in the data active means inhibition above about 36%;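 further: 0% = enzyme with DMSO and 100% = wells lacking enzyme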
PME-1 inh: blocks human protein phosphatase methylesterase 1 | recombinant PME-1, FP-Rh probe fluorescence polarization | inhibition, % at 5.9 µM | 320,000 compounds, 0.53% hits | AID 2130;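 active means inhibition above the campaign mean of all compounds plus 3 SD, cut at about 26% in these data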;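 further: competitive labeling of PME-1 active site by serine hydrolase directed probe; 0% = PME-1 with DMSO and 100% = wells lacking PME-1 enzyme; inhibitors block probe labeling so polarization falls and inhibition rises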
Target sequence (Q9Y570 whole entry, looked up): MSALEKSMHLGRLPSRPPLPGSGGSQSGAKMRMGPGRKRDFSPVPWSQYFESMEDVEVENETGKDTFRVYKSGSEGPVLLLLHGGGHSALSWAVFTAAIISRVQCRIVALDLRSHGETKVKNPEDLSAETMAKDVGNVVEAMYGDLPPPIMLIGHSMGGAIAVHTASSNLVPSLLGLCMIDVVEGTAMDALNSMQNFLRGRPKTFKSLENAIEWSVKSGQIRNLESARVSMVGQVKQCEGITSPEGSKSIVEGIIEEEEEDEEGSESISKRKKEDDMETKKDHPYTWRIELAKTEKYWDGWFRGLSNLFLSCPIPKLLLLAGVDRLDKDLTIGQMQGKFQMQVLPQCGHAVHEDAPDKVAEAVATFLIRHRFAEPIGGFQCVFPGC
SIAE inh: blocks human sialic acid acetylesterase | Q9HAT2 | SIAE FP-Rh probe binding, fluorescence polarization | inhibition, % at 9.66 µM | 370,000 compounds, 0.69% hits;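 active means inhibition above a cutoff: mean of compounds within the control limits plus 3 SD of those, cut at about 17% in these data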;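 further: 0% = plate median of compound wells and 100% = probe without SIAE protein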
Fam108B counter: Fam108B inhibition, counter-screen for RBBP9 inhibitors; 300,000 compounds, 0.33% hits; AID 1947; recombinant Fam108B, FP-Rh probe fluorescence polarization; inhibition, % at 9.51 µM;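 active means inhibition above the screen mean inhibition plus 3 SD, computed separately per campaign, cut at about 18% in these data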;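 further: inhibitors lower polarization as less probe binds the enzyme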
mABHD4 FP: inhibitors of mouse ABHD4; purified mABHD4, FP-Rh probe fluorescence polarization; Q8VD66; 370,000 compounds, 0.54% hits; AID 720543; inhibition, % at 8.92 µM;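 active means inhibition exceeding the mean over every tested compound plus 3 SD, cut at about 30% in these data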;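 further: 0% = plate median of compound wells and 100% = S159A mutant with DMSO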
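Assay system: mABHD4 protein; medium: HEPES pH 7.0, NaCl, Pluronic buffer; dosing: 8.92 µM, single dose; schedule: 45 min + 60 min at 25 °C; signal: FP readout, ex 525 nm / em 598 nm; read-out: normalized percent inhibition of probe labeling; repeats: single replicate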
Fam108b inh conf: Fam108b (mouse) hydrolase inhibition, confirmation assay | 930 compounds, 44% hits | recombinant Fam108b, FP-Rh probe fluorescence polarization | inhibition, % at 9.51 µM | AID 1978 | shares compounds with Fam108B counter;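 active means inhibition above a limit from the primary screen, the mean over all compounds plus 3 SD, cut at about 19% in these data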;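 further: 0% = median of active Fam108b wells and 100% = catalytically dead S170A mutant; inhibitors free the probe so polarization falls as inhibition rises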
Fam108b ABPP HTS: mouse ABHD17B inhibition; shares compounds with Fam108B counter; recombinant Fam108b, gel-based ABPP, fluorophosphonate probe; inhibition, % at 20 µM; 260 compounds, 44% hits; AID 588649; in the data active means inhibition above about 40%
* marks the source's active call; other numbers are inactive results; . = not tested or not shown.

SMILES	TCR CD3 inh	HTRA1 inh	PME-1 inh	SIAE inh	Fam108B counter	mABHD4 FP	others
COc1ccc(NC(=O)NC(C)(C(F)(F)F)C(F)(F)F)cc1	5	0	-3	4	2	0
CCOC(=O)c1cnc2cc3c(cn2c1=O)CCCC3	-2	2	-1	4	2	-11
O=S(=O)(c1c(F)cccc1F)N1CCN(C(=S)NCc2ccc3c(c2)OCO3)CC1	4	-15	8	-4	25*	-10	Fam108b inh conf=17
O=C(NCCc1ccc(Cl)cc1)C1CCCN1C(=O)Nc1ccc(F)cc1 (configuration not stated)	-1	-2	9	0	1	8
NS(=O)(=O)c1ccc(Nc2nc(-c3ccc(O)cc3O)cs2)cc1	3	-1	12	6	23*	7	Fam108b inh conf=99*;Fam108b ABPP HTS=35
CCOC(=O)C(C)c1c(C(=O)c2ccc(C)nc2)c2ccccc2n1C (configuration not stated)	-14	.	1	-1	1	-5
C[C@@H]1CCCCO[C@H](CN(C)Cc2ccc(C(=O)O)cc2)[C@@H](C)CN([C@H](C)CO)C(=O)c2cc(N(C)C)ccc2O1	-6	2	.	7	.	-3
O=C(O)c1ccc(S(=O)(=O)/N=C2\C=C(Nc3ccccc3F)C(=O)c3ccccc32)cc1	0	27	26	8	49*	58*	Fam108b inh conf=66*;Fam108b ABPP HTS=85*
COc1cccc(N=Nc2c(=O)[nH]n3c(=O)cc(C)[nH]c23)c1	-7	2	13	-2	2	8
COc1cc(N=Cc2c(CO)cnc(C)c2O)cc(OC)c1OC	-5	-2	-11	7	0	3
Oc1ccccc1-c1nnc(COc2ccccc2)o1	34*	11	-2	9	-1	2
COC1=CC(=O)C(C2CC(=O)c3c(O)cc(O)cc3O2)=CC1=O (configuration not stated)	3	18	.	11	.	49*
c1ccc2c(c1)nc(Nc1ccc3c(c1)OCO3)c1nnnn12	-3	13	16	8	23*	11	Fam108b inh conf=7
NS(=O)(=O)c1ccc(Nc2nc(-c3ccc(F)cc3)cs2)cc1	-1	.	7	12	3	-12
COc1cccc(C(=O)COc2cccc(NC(=O)c3cccc([N+](=O)[O-])c3)c2)c1	0	-31	23	0	24*	-2	Fam108b inh conf=24*
CC(=O)NCCn1ccc2ccccc21	0	-6	-6	2	22*	2	Fam108b inh conf=5
O=C(CSc1cn(CCNC(=O)c2ccccc2)c2ccccc12)NCc1ccco1	1	-11	-3	18*	2	-1
Cc1cc(C(=O)CSc2ncccn2)c(C)n1Cc1ccco1	-4	-2	-1	-6	19*	-7	Fam108b inh conf=5
COc1ccc(CN2C(=O)c3c(c(C)n(C)c3C)C2C(=O)NC2CCC(C)CC2)cc1 (configuration not stated)	-2	5	-5	0	24*	5	Fam108b inh conf=-2
COC(=O)C1=C(C)N(Cc2cccc(C(F)(F)F)c2)C(=NCC2CC2)NC1c1cccc(C(F)(F)F)c1 (configuration not stated)	8	.	.	6	.	27
COc1ccc(C2C3=C(CCCC3=O)NC3=C2C(=O)c2ccccc23)cc1 (configuration not stated)	-7	.	10	14	20*	13	Fam108b inh conf=26*
COc1cccc2c1C(=O)c1c(O)c3c(c(O)c1C2=O)C[C@@](O)(C(=O)CO)C[C@@H]3O[C@H]1C[C@H](N)[C@@H](O)[C@H](C)O1	.	69*	46*	.	36*	.	Fam108b inh conf=35*;Fam108b ABPP HTS=35
C=CCn1c(NS(=O)(=O)c2ccccc2)c(S(=O)(=O)c2ccc(C)cc2)c2nc3ccccc3nc21	-5	-8	33*	2	74*	2	Fam108b inh conf=5
C=CCC12C=C(OC)C(=O)C(C1=O)C1c3ccccc3CC12 (configuration not stated)	.	.	.	3	.	6
CN=c1scc(-c2ccc([N+](=O)[O-])cc2)n1/N=C/c1ccco1	0	17	0	11	2	-1
SMILES	TCR CD3 inh	HTRA1 inh	PME-1 inh	SIAE inh	Fam108B counter	mABHD4 FP	others
O=CNc1cc(-c2ccccc2)cn2c(-c3ccc(F)c(Cl)c3)cnc12	-12	.	.	-7	.	-16
O=c1[nH]n2c(=O)c3c([nH]c2c1N=Nc1cccc(Cl)c1)CCC3	10	20	56*	-7	21*	29	Fam108b inh conf=15
COc1ccc(-c2noc(C3CCCN(C(=O)NC4CCC(C)CC4)C3)n2)cc1 (configuration not stated)	.	.	.	8	.	0
COC(=O)[C@H]1C[C@@]2(N3CCCCC3)c3ccccc3N(S(=O)(=O)c3ccccc3)[C@H]2N1	.	.	.	8	.	4
COc1cc2cc(-c3ccc(O)cc3O)nc(C)c2cc1OC	-6	15	16	-7	20*	16	Fam108b inh conf=21*
COc1ccc(N2CC(C(=O)N3CCOCC3)CC2=O)cc1 (configuration not stated)	-1	2	-1	8	0	-8
CCOC(=O)CSc1nc2c(sc(=S)n2-c2ccccc2OC)c(=O)n1Cc1ccco1	-2	-15	26	-5	19*	-8	Fam108b inh conf=7
COc1ccc(C(=O)NC(=S)NNC(=O)c2ccco2)cc1	16	9	1	1	9	0
CCn1c2ccccc2c2cc(C=NNC(=O)CSc3nc4ccccc4c(=O)n3-c3ccccc3)ccc21	.	.	.	-8	.	-2
CC(C)(C)c1cc(NCc2ccccn2)n2ncc(-c3ccc(Cl)cc3)c2n1	-10	3	6	-1	-2	1
Cc1ccccc1NC1=C/C(=N\S(=O)(=O)c2cccs2)c2ccccc2C1=O	-8	18	30*	7	41*	28	Fam108b inh conf=60*;Fam108b ABPP HTS=60*
Cc1nn(-c2ccccc2)c(N2CCCC2)c1/C=N/NC(=O)c1cc2ccccc2cc1O	11	25	38*	5	27*	14	Fam108b inh conf=9
On1onc2c3cc(-c4ccccc4)nc3ccc21	0	2	45*	18*	27*	-18	Fam108b inh conf=21*
O=C(Nc1ccc2c(c1)OCO2)c1cc2ncc(Br)cn2n1	8	14	.	68*	.	-1
Nc1cc(S(=O)(=O)O)cc2ccc(S(=O)(=O)O)cc12	-1	5	.	1	.	17
CCc1ccc(S(=O)(=O)/N=C2\C=C(NS(=O)(=O)c3ccccc3)C(=O)c3ccccc32)cc1	-12	7	.	-2	.	28
Nc1c(S(=O)(=O)c2cccc(Cl)c2)c2nc3ccccc3nc2n1/N=C/c1ccc(O)c(O)c1	.	.	51*	.	77*	.	Fam108b inh conf=140*
COc1ccc(-c2nc3ccccn3c2NCc2ccc3c(c2)OCO3)cc1	2	2	8	2	3	9
N=c1c2c(ccn1Cc1ccccc1)Oc1ccc3ccccc3c1C2c1ccccc1 (configuration not stated)	.	.	.	-110	.	-99
Nc1nn2cc(-c3ccc(Br)cc3)nc2c2ccccc12	3	-69	-1	-12	27*	-15	Fam108b inh conf=3
O=C(COC(=O)c1ccc(F)cc1)Nc1ccccc1N1CCOCC1	1	7	3	11	-1	0
